{"source": "ChEMBL document CHEMBL1141663", "about": "“Synthesis and antibacterial activity of bis-[2-hydroxy-3-(1,7,8,9,10-pentamethyl-3,5-dioxo-4-aza-tricyclo[5.2.1.0(2,6)]dec-8-en-4-yloxy)-propyl]-dimethyl-ammonium chloride” (2008)", "key": {"Staphylococcus aureus [1]": {"tested_on": "Staphylococcus aureus", "assay": "Antibacterial activity against methicillin-susceptible Staphylococcus aureus 72/05 isolates after 18 hrs", "assay_type": "functional", "outline": "(§1)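 Agar-dilution MIC on Mueller–Hinton II agar per CLSI guidelines. Aqueous test solutions were added to liquid agar to give two dilution series across 6.25–400 µg/mL. Solidified plates were spot-inoculated with 2 µL aliquots to a final inoculum of 10^4 […]. […] Strains were standard S. aureus strains or hospital patient isolates typed MSSA/MRSA.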"}, "Staphylococcus aureus [2]": {"tested_on": "Staphylococcus aureus", "assay": "Antibacterial activity against methicillin-susceptible Staphylococcus aureus 98/06 isolates after 18 hrs", "assay_type": "functional", "outline": "as §1"}, "Staphylococcus aureus [3]": {"tested_on": "Staphylococcus aureus", "assay": "Antibacterial activity against methicillin-susceptible Staphylococcus aureus 101/06 isolates after 18 hrs", "assay_type": "functional", "outline": "as §1"}, "Staphylococcus aureus [4]": {"tested_on": "Staphylococcus aureus", "assay": "Antibacterial activity against methicillin-susceptible Staphylococcus aureus 102/06 isolates after 18 hrs", "assay_type": "functional", "outline": "as §1"}, "Staphylococcus aureus [5]": {"tested_on": "Staphylococcus aureus", "assay": "Antibacterial activity against methicillin-susceptible Staphylococcus aureus 112/06 isolates after 18 hrs", "assay_type": "functional", "outline": "as §1"}, "Staphylococcus aureus [6]": {"tested_on": "Staphylococcus aureus", "assay": "Antibacterial activity against methicillin-resistant Staphylococcus aureus 1/04 isolates after 18 hrs", "assay_type": "functional", "outline": "as §1"}, "Staphylococcus aureus [7]": {"tested_on": "Staphylococcus aureus", "assay": "Antibacterial activity against methicillin-resistant Staphylococcus aureus 5/04 isolates after 18 hrs", "assay_type": "functional", "outline": "as §1"}, "Staphylococcus aureus [8]": {"tested_on": "Staphylococcus aureus", "assay": "Antibacterial activity against methicillin-resistant Staphylococcus aureus 19/04 isolates after 18 hrs", "assay_type": "functional", "outline": "as §1"}, "Staphylococcus aureus [9]": {"tested_on": "Staphylococcus aureus", "assay": "Antibacterial activity against methicillin-resistant Staphylococcus aureus 29/04 isolates after 18 hrs", "assay_type": "functional", "outline": "as §1"}, "Staphylococcus aureus [10]": {"tested_on": "Staphylococcus aureus", "assay": "Antibacterial activity against methicillin-resistant Staphylococcus aureus 46/05 isolates after 18 hrs", "assay_type": "functional", "outline": "as §1"}, "Staphylococcus aureus [11]": {"tested_on": "Staphylococcus aureus", "assay": "Antibacterial activity against methicillin-resistant Staphylococcus aureus 47/05 isolates after 18 hrs", "assay_type": "functional", "outline": "as §1"}, "Staphylococcus aureus [12]": {"tested_on": "Staphylococcus aureus", "assay": "Antibacterial activity against methicillin-resistant Staphylococcus aureus 48/05 isolates after 18 hrs", "assay_type": "functional", "outline": "as §1"}, "Staphylococcus aureus [13]": {"tested_on": "Staphylococcus aureus", "assay": "Antibacterial activity against methicillin-resistant Staphylococcus aureus 53/05 isolates after 18 hrs", "assay_type": "functional", "outline": "as §1"}, "Staphylococcus aureus [14]": {"tested_on": "Staphylococcus aureus", "assay": "Antibacterial activity against methicillin-resistant Staphylococcus aureus 54/05 isolates after 18 hrs", "assay_type": "functional", "outline": "as §1"}, "Staphylococcus aureus [15]": {"tested_on": "Staphylococcus aureus", "assay": "Antibacterial activity against methicillin-resistant Staphylococcus aureus 55/05 isolates after 18 hrs", "assay_type": "functional", "outline": "as §1"}, "Staphylococcus aureus [16]": {"tested_on": "Staphylococcus aureus", "assay": "Antibacterial activity against methicillin-resistant Staphylococcus aureus 56/05 isolates after 18 hrs", "assay_type": "functional", "outline": "as §1"}, "Staphylococcus aureus [17]": {"tested_on": "Staphylococcus aureus", "assay": "Antibacterial activity against methicillin-resistant Staphylococcus aureus 79/05 isolates after 18 hrs", "assay_type": "functional", "outline": "as §1"}, "Staphylococcus aureus [18]": {"tested_on": "Staphylococcus aureus", "assay": "Antibacterial activity against methicillin-resistant Staphylococcus aureus 80/05 isolates after 18 hrs", "assay_type": "functional", "outline": "as §1"}, "Staphylococcus aureus [19]": {"tested_on": "Staphylococcus aureus", "assay": "Antibacterial activity against methicillin-resistant Staphylococcus aureus 83/05 isolates after 18 hrs", "assay_type": "functional", "outline": "as §1"}, "Staphylococcus aureus [20]": {"tested_on": "Staphylococcus aureus", "assay": "Antibacterial activity against methicillin-resistant Staphylococcus aureus 84/05 isolates after 18 hrs", "assay_type": "functional", "outline": "as §1"}, "Staphylococcus aureus [21]": {"tested_on": "Staphylococcus aureus", "assay": "Antibacterial activity against methicillin-resistant Staphylococcus aureus 85/06 isolates after 18 hrs", "assay_type": "functional", "outline": "as §1"}, "Staphylococcus aureus [22]": {"tested_on": "Staphylococcus aureus", "assay": "Antibacterial activity against methicillin-resistant Staphylococcus aureus 90/06 isolates after 18 hrs", "assay_type": "functional", "outline": "as §1"}, "Staphylococcus aureus [23]": {"tested_on": "Staphylococcus aureus", "assay": "Antibacterial activity against Staphylococcus aureus ATCC 29213 at 400 ug/disk […] by disc-diffusion method", "assay_type": "functional", "conditions": "read-out: IZ"}, "Staphylococcus aureus [24]": {"tested_on": "Staphylococcus aureus", "assay": "Antibacterial activity against Staphylococcus aureus ATCC 6538P at 400 ug/disk after 24 to 48 hrs by disc-diffusion method", "assay_type": "functional", "conditions": "read-out: IZ"}, "Bacillus subtilis": {"tested_on": "Bacillus subtilis", "assay": "Antibacterial activity against Bacillus subtilis ATCC 6633 at 400 ug/disk […] by disc-diffusion method", "assay_type": "functional", "conditions": "read-out: IZ"}, "Enterococcus hirae": {"tested_on": "Enterococcus hirae", "assay": "Antibacterial activity against Enterococcus hirae ATCC 10541 at 400 ug/disk after 24 to 48 hrs by disc-diffusion method", "assay_type": "functional", "conditions": "read-out: IZ"}, "Pseudomonas aeruginosa [25]": {"tested_on": "Pseudomonas aeruginosa", "assay": "Antibacterial activity against Pseudomonas aeruginosa NCTC 6749 at 400 ug/disk […] by disc-diffusion method", "assay_type": "functional, organism-based"}, "Pseudomonas aeruginosa [26]": {"tested_on": "Pseudomonas aeruginosa", "assay": "Antibacterial activity against Pseudomonas aeruginosa ATCC 15442 at 400 ug/disk […] by disc-diffusion method", "assay_type": "functional, organism-based"}, "[27]": {"tested_on": "Bordetella bronchiseptica", "assay": "Antibacterial activity against Bordetella bronchiseptica ATCC 4617 at 400 ug/disk […] by disc-diffusion method", "assay_type": "functional", "conditions": "read-out: IZ"}, "Candida albicans": {"tested_on": "Candida albicans", "assay": "Antimicrobial activity against Candida albicans ATCC 10231 at 400 ug/disk after 24 to 48 hrs by disc-diffusion method", "assay_type": "functional", "conditions": "read-out: IZ", "outline": "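Antifungal disc diffusion on YNB agar under CLSI guidelines. Sterile 10 mm filter-paper discs were loaded from aqueous solution with 100 or 400 µg of compound per disc. Plates were read after 24–48 h incubation at 30 °C.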"}, "Staphylococcus aureus [28]": {"tested_on": "Staphylococcus aureus", "assay": "Antibacterial activity against methicillin-resistant Staphylococcus aureus 91/06 isolates after 18 hrs", "assay_type": "functional", "outline": "as §1"}, "Staphylococcus aureus [29]": {"tested_on": "Staphylococcus aureus", "assay": "Antibacterial activity against methicillin-resistant Staphylococcus aureus 92/06 isolates after 18 hrs", "assay_type": "functional", "outline": "as §1"}, "Staphylococcus aureus [30]": {"tested_on": "Staphylococcus aureus", "assay": "Antibacterial activity against methicillin-resistant Staphylococcus aureus 93/06 isolates after 18 hrs", "assay_type": "functional", "outline": "as §1"}}, "note": "Activity calls are given as the source filed them. No cut-off for these calls is given here."}
{"smiles": "CC1=C(C)C2(C)C3C(=O)N(OCC(O)C[N+](C)(C)CC(O)CON4C(=O)C5C(C4=O)C4(C)C(C)=C(C)C5(C)C4C)C(=O)C3C1(C)C2C.[Cl-]", "note": "(stereo not drawn)", "values": [{"measurement": "MIC", "setting": "Staphylococcus aureus [1]", "value": 50, "unit": "µg/mL"}, {"measurement": "MIC", "setting": "Staphylococcus aureus [2]", "value": 100, "unit": "µg/mL"}, {"measurement": "MIC", "setting": "Staphylococcus aureus [3]", "value": 50, "unit": "µg/mL"}, {"measurement": "MIC", "setting": "Staphylococcus aureus [4]", "value": 50, "unit": "µg/mL"}, {"measurement": "MIC", "setting": "Staphylococcus aureus [5]", "value": 50, "unit": "µg/mL"}, {"measurement": "MIC", "setting": "Staphylococcus aureus [6]", "value": 50, "unit": "µg/mL"}, {"measurement": "MIC", "setting": "Staphylococcus aureus [7]", "value": 200, "unit": "µg/mL"}, {"measurement": "MIC", "setting": "Staphylococcus aureus [8]", "value": 200, "unit": "µg/mL"}, {"measurement": "MIC", "setting": "Staphylococcus aureus [9]", "value": 200, "unit": "µg/mL"}, {"measurement": "MIC", "setting": "Staphylococcus aureus [10]", "value": 50, "unit": "µg/mL"}, {"measurement": "MIC", "setting": "Staphylococcus aureus [11]", "value": 50, "unit": "µg/mL"}, {"measurement": "MIC", "setting": "Staphylococcus aureus [12]", "value": 100, "unit": "µg/mL"}, {"measurement": "MIC", "setting": "Staphylococcus aureus [13]", "value": 50, "unit": "µg/mL"}, {"measurement": "MIC", "setting": "Staphylococcus aureus [14]", "value": 50, "unit": "µg/mL"}, {"measurement": "MIC", "setting": "Staphylococcus aureus [15]", "value": 100, "unit": "µg/mL"}, {"measurement": "MIC", "setting": "Staphylococcus aureus [16]", "value": 50, "unit": "µg/mL"}, {"measurement": "MIC", "setting": "Staphylococcus aureus [17]", "value": 200, "unit": "µg/mL"}, {"measurement": "MIC", "setting": "Staphylococcus aureus [18]", "value": 50, "unit": "µg/mL"}, {"measurement": "MIC", "setting": "Staphylococcus aureus [19]", "value": 50, "unit": "µg/mL"}, {"measurement": "MIC", "setting": "Staphylococcus aureus [20]", "value": 50, "unit": "µg/mL"}, {"measurement": "MIC", "setting": "Staphylococcus aureus [21]", "value": 100, "unit": "µg/mL"}, {"measurement": "MIC", "setting": "Staphylococcus aureus [22]", "value": 100, "unit": "µg/mL"}, {"measurement": "zone of inhibition at 400 µg/disc", "setting": "Staphylococcus aureus [23]", "value": 24, "unit": "mm"}, {"measurement": "zone of inhibition at 400 µg/disc", "setting": "Staphylococcus aureus [24]", "value": 23, "unit": "mm"}, {"measurement": "zone of inhibition at 400 µg/disc", "setting": "Bacillus subtilis", "value": 30, "unit": "mm"}, {"measurement": "zone of inhibition at 400 µg/disc", "setting": "Enterococcus hirae", "value": 18, "unit": "mm"}, {"measurement": "Activity", "setting": "Pseudomonas aeruginosa [25]", "value": "inactive"}, {"measurement": "Activity", "setting": "Pseudomonas aeruginosa [26]", "value": "inactive"}, {"measurement": "zone of inhibition at 400 µg/disc", "setting": "[27]", "value": 21, "unit": "mm"}, {"measurement": "zone of inhibition at 400 µg/disc", "setting": "Candida albicans", "value": 14, "unit": "mm"}, {"measurement": "MIC", "setting": "Staphylococcus aureus [28]", "value": 100, "unit": "µg/mL"}, {"measurement": "MIC", "setting": "Staphylococcus aureus [29]", "value": 100, "unit": "µg/mL"}, {"measurement": "MIC", "setting": "Staphylococcus aureus [30]", "value": 25, "unit": "µg/mL"}]}
